Results reported in ChEMBL document CHEMBL1687926, “14-Aminocamptothecins: their synthesis, preclinical activity, and potential use for cancer treatment” (J Med Chem, 2011).

Assays:
NCI-H460 [1] = assay: Cytotoxicity against human H460 cells after 72 hrs by alamar blue assay; format: functional, cell-based; conditions: Homo sapiens, NCI-H460, 72 h
How it was run: (§1)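 Cells seeded at 4 × 10³ per well and grown 24 h. Compounds dissolved in DMSO and diluted in medium to final concentrations, then incubated 72 h at 37 °C, 5% CO₂. Viable cells read by AlamarBlue; IC₅₀ taken as the concentration giving 50% growth inhibition.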

[2] = Cytotoxicity against human bone marrow cell by CFU-GM assay; format: cell-based; conditions: for IC50: Homo sapiens, Bone marrow cell; for IC90: human, bone marrow cells
[3] = Cytotoxicity against mouse bone marrow cell by CFU-GM assay; format: cell-based
How it was run: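 CFU-GM colony assay on normal human bone marrow (thawed) or mouse femoral marrow (freshly extracted). Human colonies scored after 16-18 days. IC₅₀ taken from triplicate assays.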

[4] = Ratio of IC50 for mouse bone marrow cell to IC50 for human bone marrow cell; format: cell-based; conditions: bone marrow cells
How it was run: (§2)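 CFU-GM colony assay in triplicate at 2 × 10⁴ cells per culture, using thawed normal human bone marrow or fresh mouse femoral marrow. Colonies were scored after 16-18 days. The IC50 or IC90 from each species gave the mouse/human ratio.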

[5] = Ratio of IC90 for mouse bone marrow cell to IC90 for human bone marrow cell; format: ADME, cell-based; conditions: bone marrow cells; how it was run: as §2
PC-3 = assay: Cytotoxicity against human PC3 cells after 72 hrs by alamar blue assay; format: functional, cell-based; conditions: PC-3, 72 h; how it was run: as §1
HT-29 = assay: Cytotoxicity against human HT-29 cells after 72 hrs by alamar blue assay; format: functional, cell-based; conditions: HT-29, 72 h; how it was run: as §1
NCI-H460 [6] = assay: Cytotoxicity against human H460 cells after 72 hrs by alamar blue assay in presence of 40 mg/ml HSA; format: functional, cell-based; conditions: NCI-H460, 72 h
How it was run: (§3)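 H460 cells seeded at 4 × 10³ per well and grown 24 h. Compounds then cocultured with cells for 72 h at 37 °C, with or without 40 mg/mL human serum albumin. Viability read by AlamarBlue; IC₅₀ = 50% growth inhibition. Ratio compares the IC₅₀ with HSA to the IC₅₀ without.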

NCI-H460 [7] = assay: Ratio IC50 for human H460 cells after 72 hrs in presence of 40 mg/ml HSA to IC50 for human H460 cells after 72 hrs; format: functional; how it was run: as §3
[8] = Cytotoxicity against human MESSA cells after 72 hrs by alamar blue assay; format: functional, cell-based; conditions: MES-SA; how it was run: as §1
[9] = Cytotoxicity against human MES-SA/Dx5 cells overexpressing MDR1 after 72 hrs by alamar blue assay; format: functional, cell-based; conditions: MES-SA/Dx5, 72 h; how it was run: as §1
NCI-H69 = assay: Cytotoxicity against human H69 cells after 72 hrs by alamar blue assay; format: functional, cell-based; conditions: NCI-H69, 72 h; how it was run: as §1
[10] = Resistance ratio of IC50 for human MES-SA/Dx5 cells overexpressing MDR1 after 72 hrs to IC50 for human MESSA cells after 72 hrs; format: functional
How it was run: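 Cytotoxicity compared in MDR1-overexpressing lines and their parental wild-type lines. 72 h exposure at 37 °C, viability by AlamarBlue, IC₅₀ at 50% growth inhibition. Resistance ratio = IC₅₀ in overexpressing line / IC₅₀ in parental line.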

H69AR = assay: Cytotoxicity against human H69AR cells overexpressing MRP1 after 72 hrs by alamar blue assay
[11] = Resistance ratio of IC50 for human H69AR cells overexpressing MRP1 after 72 hrs s to IC50 for human H69 cells after 72 hrs
SK-MEL-2 = assay: Cytotoxicity against human SK-MEL-2 cells after 72 hrs by alamar blue assay; format: functional, cell-based; conditions: SK-MEL-2, 72 h; how it was run: as §1
A-375 = assay: Cytotoxicity against human A375 cells after 72 hrs by alamar blue assay; format: functional, cell-based; conditions: A-375, 72 h; how it was run: as §1
Malme-3M = assay: Cytotoxicity against human MALME-3M cells after 72 hrs by alamar blue assay; format: functional, cell-based; how it was run: as §1
DU-145 = assay: Cytotoxicity against human DU145 cells after 72 hrs by alamar blue assay; format: functional, cell-based; conditions: DU-145, 72 h; how it was run: as §1
LNCaP = assay: Cytotoxicity against human LNCAP cells after 72 hrs by alamar blue assay; format: functional, cell-based; how it was run: as §1
IGROV-1 = assay: Cytotoxicity against human IGROV1 cells after 72 hrs by alamar blue assay; format: functional, cell-based; conditions: IGROV-1, 72 h; how it was run: as §1

`CC[C@@]1(O)C(=O)OCc2c1c([N+](=O)[O-])c1n(c2=O)Cc2cc3ccccc3nc2-1` gave an IC50 (NCI-H460 [1]) of 3000 nM.

`CCc1c2c(nc3ccccc13)-c1c([N+](=O)[O-])c3c(c(=O)n1C2)COC(=O)[C@]3(O)CC` gave an IC50 (NCI-H460 [1]) of 4600 nM.

`CC[C@@]1(O)C(=O)Nc2c1c(CO)c(=O)n1c2-c2nc3ccccc3cc2C1` gave an IC50 (NCI-H460 [1]) of 7700 nM.

`CCc1c2c(nc3ccccc13)-c1c3c(c(CO)c(=O)n1C2)[C@@](O)(CC)C(=O)N3` showed an IC50 (NCI-H460 [1]) greater than 10000 nM.

With `CC[C@@]1(O)C(=O)OCc2c1cc1n(c2=O)Cc2cc3c(N)cccc3nc2-1` [9-AMINOCAMPTOTHECIN] the IC50 [2] was 1 nM, the IC90 [2] was 8 nM and the IC50 [3] was 90 nM. It also gave a selectivity ratio [4] of 75 and a selectivity ratio [5] of 88.

In the case of `CC[C@@]1(O)C(=O)OCc2c1cc1n(c2=O)Cc2cc3ccccc3nc2-1` [CAMPTOTHECIN], the IC50 (NCI-H460 [1]) is reported as 13 nM, the IC50 (PC-3) is reported as 12 nM and the IC50 (HT-29) is reported as 260 nM. The IC50 (NCI-H460 [6]) was greater than 1000 nM, the Ratio (NCI-H460 [7]) was greater than 77 and the IC50 [8] was 57 nM. The IC50 [9] was 52 nM, the IC50 (NCI-H69) was 1 nM and the Ratio [10] was 1. The IC50 (H69AR) was greater than 300 nM and the Ratio [11] was greater than 250.

For `CCc1c2c(nc3ccc(OC(=O)N4CCC(N5CCCCC5)CC4)cc13)-c1cc3c(c(=O)n1C2)COC(=O)[C@]3(O)CC` [IRINOTECAN], the IC50 (NCI-H460 [1]) was 15 nM, the IC50 (PC-3) was 4 nM and the IC50 (HT-29) was 220 nM. It also gave an IC50 (SK-MEL-2) of 100 nM, an IC50 (A-375) of 4 nM and an IC50 (Malme-3M) of 200 nM. For the same molecule, the IC50 (DU-145) was 200 nM, the IC50 (LNCaP) was 9 nM and the IC50 (IGROV-1) was 30 nM. For the same molecule, the IC50 (NCI-H460 [6]) was 27 nM, the Ratio (NCI-H460 [7]) was 2 and the IC50 [8] was 10 nM. For the same molecule, the IC50 [9] was 22 nM, the IC50 (NCI-H69) was 22 nM and the Ratio [10] was 2. The IC50 [2] was 1 nM, the IC90 [2] was 8 nM and the IC50 [3] was 110 nM. The selectivity ratio [4] was 85, the selectivity ratio [5] was 100 and the IC50 (H69AR) was 250 nM. For the same molecule, the Ratio [11] was 11.
